The target in experiment [1] is T1, Adrenergic receptor alpha-1 (Rattus norvegicus, UniProt P15823+P23944+P43140).
T1 sequence (P15823 whole entry): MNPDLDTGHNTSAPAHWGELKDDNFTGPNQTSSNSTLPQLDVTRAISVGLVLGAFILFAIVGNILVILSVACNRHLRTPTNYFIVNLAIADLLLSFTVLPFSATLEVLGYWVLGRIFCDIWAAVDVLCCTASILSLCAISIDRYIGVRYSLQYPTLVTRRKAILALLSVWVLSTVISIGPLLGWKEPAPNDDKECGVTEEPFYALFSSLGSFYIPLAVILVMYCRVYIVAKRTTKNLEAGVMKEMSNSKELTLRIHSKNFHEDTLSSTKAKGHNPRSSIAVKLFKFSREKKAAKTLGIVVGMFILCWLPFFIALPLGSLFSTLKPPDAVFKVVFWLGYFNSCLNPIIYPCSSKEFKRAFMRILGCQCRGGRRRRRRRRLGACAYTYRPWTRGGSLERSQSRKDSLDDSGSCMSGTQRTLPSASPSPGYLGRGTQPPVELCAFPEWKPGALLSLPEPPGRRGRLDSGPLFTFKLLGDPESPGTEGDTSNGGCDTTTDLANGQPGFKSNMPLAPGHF
T1 sequence (P23944 whole entry): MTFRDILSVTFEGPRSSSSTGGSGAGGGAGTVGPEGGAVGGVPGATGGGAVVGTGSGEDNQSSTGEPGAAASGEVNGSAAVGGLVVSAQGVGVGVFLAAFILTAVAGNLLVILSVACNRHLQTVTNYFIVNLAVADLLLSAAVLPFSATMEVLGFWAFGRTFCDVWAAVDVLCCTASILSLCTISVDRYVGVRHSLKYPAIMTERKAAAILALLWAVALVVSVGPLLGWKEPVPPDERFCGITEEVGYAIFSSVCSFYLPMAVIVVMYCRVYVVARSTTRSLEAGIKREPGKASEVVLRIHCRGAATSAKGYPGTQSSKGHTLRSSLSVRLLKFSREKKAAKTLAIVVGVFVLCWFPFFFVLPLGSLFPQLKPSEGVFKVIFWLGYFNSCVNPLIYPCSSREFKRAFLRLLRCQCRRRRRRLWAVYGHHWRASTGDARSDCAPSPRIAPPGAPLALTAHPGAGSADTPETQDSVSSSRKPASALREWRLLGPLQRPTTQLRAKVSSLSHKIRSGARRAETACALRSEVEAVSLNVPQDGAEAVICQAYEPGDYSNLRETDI
T1 sequence (P43140 whole entry): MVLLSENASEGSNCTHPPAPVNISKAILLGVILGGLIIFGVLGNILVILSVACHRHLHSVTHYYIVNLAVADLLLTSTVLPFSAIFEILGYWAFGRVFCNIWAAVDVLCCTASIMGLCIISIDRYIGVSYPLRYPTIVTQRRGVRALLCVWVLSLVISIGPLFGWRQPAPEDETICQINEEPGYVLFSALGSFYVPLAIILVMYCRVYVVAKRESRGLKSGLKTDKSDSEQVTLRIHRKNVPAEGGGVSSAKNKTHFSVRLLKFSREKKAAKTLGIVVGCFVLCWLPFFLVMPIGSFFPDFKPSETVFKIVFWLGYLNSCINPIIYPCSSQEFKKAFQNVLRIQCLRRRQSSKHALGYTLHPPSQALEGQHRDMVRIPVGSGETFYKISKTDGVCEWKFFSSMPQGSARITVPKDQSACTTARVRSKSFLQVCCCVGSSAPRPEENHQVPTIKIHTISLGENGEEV
As to the kind of experiment: Displacement of [3H]prazosin from adrenergic alpha1 receptor in rat cortex.

The target of experiment [2] is Muscarinic acetylcholine receptor. As to the kind of experiment: Displacement of [3H]QNB from muscarinic receptor in rat cortex. For orientation: Displacement assays read how much labelled ligand stays bound in the presence of the test substance.
In a further experiment the target is D(2) dopamine receptor (Rattus norvegicus, UniProt P61169). The experiment in a line: Displacement of [3H]spiperone from dopamine D2 receptor in rat striatum.
Chain of D(2) dopamine receptor (P61169 whole entry): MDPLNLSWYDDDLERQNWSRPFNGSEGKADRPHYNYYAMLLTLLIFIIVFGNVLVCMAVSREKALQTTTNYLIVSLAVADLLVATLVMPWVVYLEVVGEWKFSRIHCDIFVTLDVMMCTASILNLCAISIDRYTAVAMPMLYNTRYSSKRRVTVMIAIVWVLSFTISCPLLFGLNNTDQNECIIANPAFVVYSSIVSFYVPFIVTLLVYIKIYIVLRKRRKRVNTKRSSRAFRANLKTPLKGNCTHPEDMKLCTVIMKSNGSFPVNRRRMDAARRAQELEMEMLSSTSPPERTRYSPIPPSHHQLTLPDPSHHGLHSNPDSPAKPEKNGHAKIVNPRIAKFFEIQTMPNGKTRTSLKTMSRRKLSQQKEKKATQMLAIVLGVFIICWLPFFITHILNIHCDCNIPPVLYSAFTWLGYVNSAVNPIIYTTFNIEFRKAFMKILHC
The target in experiment [3] is 5-hydroxytryptamine receptor 4 (Cavia porcellus, UniProt O70528). As to the kind of experiment: Displacement of [3H]GR-113808 from 5HT4 receptor in guinea pig striatum.
Chain of 5-hydroxytryptamine receptor 4 (O70528 whole entry): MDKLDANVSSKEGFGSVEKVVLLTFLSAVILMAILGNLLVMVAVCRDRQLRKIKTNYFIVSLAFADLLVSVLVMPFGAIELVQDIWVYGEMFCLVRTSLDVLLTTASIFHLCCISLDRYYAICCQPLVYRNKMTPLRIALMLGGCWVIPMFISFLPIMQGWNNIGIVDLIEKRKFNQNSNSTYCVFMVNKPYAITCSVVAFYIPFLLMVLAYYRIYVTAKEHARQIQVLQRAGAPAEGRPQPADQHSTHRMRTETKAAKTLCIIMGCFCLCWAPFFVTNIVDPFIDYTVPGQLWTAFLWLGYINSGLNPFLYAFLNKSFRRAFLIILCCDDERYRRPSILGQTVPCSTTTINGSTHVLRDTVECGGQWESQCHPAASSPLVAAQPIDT
For experiment [4], the target named is T2, Alpha-2A adrenergic receptor (Rattus norvegicus, UniProt P22909).
T2 sequence (P22909 whole entry): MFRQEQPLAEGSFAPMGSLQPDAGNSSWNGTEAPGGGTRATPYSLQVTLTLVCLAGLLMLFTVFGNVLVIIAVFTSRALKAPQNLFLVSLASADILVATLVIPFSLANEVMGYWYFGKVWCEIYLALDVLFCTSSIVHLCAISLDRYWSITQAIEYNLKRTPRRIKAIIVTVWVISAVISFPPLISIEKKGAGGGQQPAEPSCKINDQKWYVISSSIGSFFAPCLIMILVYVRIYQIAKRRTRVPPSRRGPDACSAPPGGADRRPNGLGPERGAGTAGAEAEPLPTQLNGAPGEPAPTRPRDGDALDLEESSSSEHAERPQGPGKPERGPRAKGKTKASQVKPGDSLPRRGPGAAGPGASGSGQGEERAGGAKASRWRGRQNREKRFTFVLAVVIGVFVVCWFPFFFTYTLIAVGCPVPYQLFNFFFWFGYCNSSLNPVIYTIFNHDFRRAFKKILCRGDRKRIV
The experiment in a line: Displacement of [3H]RX821002 from adrenergic alpha2 receptor in rat cortex.

Experiment [5] has as its target 5-hydroxytryptamine receptor 2A (Rattus norvegicus, UniProt P14842). The experiment in a line: Displacement of [3H]ketanserin from 5HT2A receptor in rat cortex.
The target in experiment [6] is T3, 5-hydroxytryptamine receptor 3A (Rattus norvegicus, UniProt P35563).
T3 sequence (P35563 whole entry): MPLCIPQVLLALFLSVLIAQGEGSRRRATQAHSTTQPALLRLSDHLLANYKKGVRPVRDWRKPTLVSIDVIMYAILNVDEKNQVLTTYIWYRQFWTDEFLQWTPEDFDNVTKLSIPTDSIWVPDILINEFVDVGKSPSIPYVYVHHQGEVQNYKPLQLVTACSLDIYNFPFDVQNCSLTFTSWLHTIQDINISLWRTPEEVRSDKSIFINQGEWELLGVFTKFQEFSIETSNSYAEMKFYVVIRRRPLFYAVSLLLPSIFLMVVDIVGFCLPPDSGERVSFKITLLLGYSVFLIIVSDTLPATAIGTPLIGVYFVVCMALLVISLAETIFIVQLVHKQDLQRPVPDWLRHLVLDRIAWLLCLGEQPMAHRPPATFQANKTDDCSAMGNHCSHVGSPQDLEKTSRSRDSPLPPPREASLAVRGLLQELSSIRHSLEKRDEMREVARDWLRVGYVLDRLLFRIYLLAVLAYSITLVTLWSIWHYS
As to the kind of experiment: Displacement of [3H]LY278584 from 5HT3 receptor in rat cortical homogenate.

The target in a further experiment is D(1A) dopamine receptor (Rattus norvegicus, UniProt P18901). The experiment in a line: Displacement of [3H]SCH-23390 from dopamine D1 receptor in rat striatum.
Chain of D(1A) dopamine receptor (P18901 whole entry): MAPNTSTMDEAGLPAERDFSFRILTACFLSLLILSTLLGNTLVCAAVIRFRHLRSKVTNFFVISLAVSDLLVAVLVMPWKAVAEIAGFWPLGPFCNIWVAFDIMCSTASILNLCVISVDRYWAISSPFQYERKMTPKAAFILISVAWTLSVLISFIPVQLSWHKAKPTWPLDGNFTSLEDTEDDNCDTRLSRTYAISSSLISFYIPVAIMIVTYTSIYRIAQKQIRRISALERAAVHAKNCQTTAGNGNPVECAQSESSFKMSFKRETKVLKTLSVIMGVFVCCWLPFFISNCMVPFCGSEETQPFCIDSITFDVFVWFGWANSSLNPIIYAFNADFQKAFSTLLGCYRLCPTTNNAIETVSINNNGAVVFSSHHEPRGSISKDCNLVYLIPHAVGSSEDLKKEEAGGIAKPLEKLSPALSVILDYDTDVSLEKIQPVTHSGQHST
In experiment [7] the target is T4, 5-hydroxytryptamine receptor 1A (Rattus norvegicus, UniProt P19327).
T4 sequence (P19327 whole entry): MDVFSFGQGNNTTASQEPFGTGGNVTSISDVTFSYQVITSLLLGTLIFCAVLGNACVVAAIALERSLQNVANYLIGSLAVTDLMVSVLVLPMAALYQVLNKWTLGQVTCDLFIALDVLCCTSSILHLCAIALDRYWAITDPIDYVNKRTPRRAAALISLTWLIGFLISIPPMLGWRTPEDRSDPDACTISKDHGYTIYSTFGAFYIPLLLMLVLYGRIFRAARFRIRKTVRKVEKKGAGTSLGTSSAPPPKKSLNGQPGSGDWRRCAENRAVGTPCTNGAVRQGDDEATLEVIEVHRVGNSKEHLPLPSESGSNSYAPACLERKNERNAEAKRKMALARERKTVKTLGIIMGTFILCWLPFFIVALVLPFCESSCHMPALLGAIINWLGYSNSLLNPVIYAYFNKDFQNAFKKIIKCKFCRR
The experiment in a line: Displacement of [3H]8-OHDPAT from 5HT1A receptor in rat hippocampus. The format is tissue-based.

Experiment [8] deals with T5, 5-hydroxytryptamine receptor 3A (Cavia porcellus) (UniProt O70212).
T5 sequence (whole entry): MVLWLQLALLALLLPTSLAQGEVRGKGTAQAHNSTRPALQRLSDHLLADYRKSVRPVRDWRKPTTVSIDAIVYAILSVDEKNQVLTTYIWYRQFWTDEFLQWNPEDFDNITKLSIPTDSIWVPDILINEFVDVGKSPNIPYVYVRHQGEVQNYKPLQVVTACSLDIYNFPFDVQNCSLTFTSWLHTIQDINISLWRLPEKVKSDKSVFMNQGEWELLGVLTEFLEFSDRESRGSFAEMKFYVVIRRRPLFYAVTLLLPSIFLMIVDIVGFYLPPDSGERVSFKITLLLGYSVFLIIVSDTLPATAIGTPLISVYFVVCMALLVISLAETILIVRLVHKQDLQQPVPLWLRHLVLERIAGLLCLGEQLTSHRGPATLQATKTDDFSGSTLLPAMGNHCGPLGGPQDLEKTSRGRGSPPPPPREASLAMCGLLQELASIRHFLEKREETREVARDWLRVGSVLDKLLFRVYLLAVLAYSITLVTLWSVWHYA
The experiment in a line: Agonist activity at 5HT3 receptor in voltage-stimulated guinea pig left atrium assessed as positive inotropic potency. The following applies: Cardiac atrium. In kind it is functional, tissue-based. An outline of the steps:
(§1)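 Isolated guinea pig atria in PSS (Tyrode) with ketanserin 1 µM, 95% O2-5% CO2, pH 7.4, 35 °C. Right atrium beating spontaneously (rate); left atrium paced 1 Hz, 0.6-0.8 ms pulses near 50% threshold (force). Isometric recording after 45-60 min stabilization.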

The target in experiment [9] is T5, 5-hydroxytryptamine receptor 3A (Cavia porcellus). The following applies: Thoracic aorta.
Experiment [10] shares this target. As to the kind of experiment: Agonist activity at 5HT3 receptor in spontaneously beating guinea pig right atrium assessed as positive chronotropic potency. In kind it is functional, tissue-based. The following applies: Cardiac atrium. An outline of the steps: as §1
Experiment [11] shares this target. As to the kind of experiment: Intrinsic activity at 5HT3 receptor in voltage-stimulated guinea pig left atrium assessed as positive inotropic potency relative to serotonin. Conditions: Cardiac atrium. In kind it is tissue-based. An outline of the steps:
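Electrically paced guinea pig left atrium (1 Hz) in PSS containing ketanserin 1 µM, pH 7.4, 35 °C. Contractile force recorded isometrically while cumulative concentrations of 0.1-100 µM were added (DMSO ≤0.3%). Intrinsic activity is expressed as the maximal response relative to that of 5-HT.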

For experiment [12] the target is unchanged. The experiment in a line: Intrinsic activity at 5HT3 receptor in spontaneously beating guinea pig right atrium assessed as positive chronotropic potency relative to serotonin. The following applies: Cardiac atrium. An outline of the steps:
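Guinea pig left and right atria were hung in a 15 mL bath of PSS (pH 7.4, 95% O2-5% CO2, 35 °C) with ketanserin 1 µM. The right atrium beat spontaneously; the left was paced at 1 Hz. Cumulative doses (0.1-100 µM; DMSO ≤0.3%) were added after 45-60 min stabilization. Rate or isometric force was recorded. EC50 came from Probit analysis, n≥4. Intrinsic activity was taken relative to 5-HT.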

Bounds are passed on as bounds.

Chain of 5-hydroxytryptamine receptor 2A (P14842 whole entry): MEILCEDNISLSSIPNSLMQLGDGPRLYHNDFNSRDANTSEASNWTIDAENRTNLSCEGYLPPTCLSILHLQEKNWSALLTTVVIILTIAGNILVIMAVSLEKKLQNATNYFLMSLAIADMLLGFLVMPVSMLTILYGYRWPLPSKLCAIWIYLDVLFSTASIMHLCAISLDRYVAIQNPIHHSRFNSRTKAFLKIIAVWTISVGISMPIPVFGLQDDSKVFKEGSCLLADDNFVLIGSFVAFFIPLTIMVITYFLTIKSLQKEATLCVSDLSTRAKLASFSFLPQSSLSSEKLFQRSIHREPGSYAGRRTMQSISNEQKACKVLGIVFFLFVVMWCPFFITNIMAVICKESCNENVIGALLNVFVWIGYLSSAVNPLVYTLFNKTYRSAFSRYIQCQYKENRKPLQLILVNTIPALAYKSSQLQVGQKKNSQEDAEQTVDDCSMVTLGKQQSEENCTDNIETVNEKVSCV

As a reminder, the Ki is the dissociation constant of the complex between target and ligand, obtained from inhibition or displacement. For the compound `N[C@H](CN1CCN(c2nc3cc(F)ccc3n3cccc23)CC1)C(=O)O`, the Ki (in experiment [1]; in [2]; on D(2) dopamine receptor; in [3]; in [4]; in experiment [5]) was above 10 µM throughout. For the same compound, the inhibition constant (Ki) is 0.0012 µM in [6], above 10 µM at D(1A) dopamine receptor and 0.48 µM in [7].
With `NCCc1c[nH]c2ccc(O)cc12`, the pD2 in [8] is 6.85; in [9], 4.19; in experiment [10], 5.78.
Turning to `Cc1[nH]c2ccc(O)cc2c1CCN`, the figures for the pD2 in experiment [8] and in experiment [10] were 5.51 and 5.06, respectively. Besides, the Intrinsic activity in experiment [11] and in [12] was 1 throughout.

Source of the values: ChEMBL document CHEMBL1136924 (J Med Chem, 2009).
